Results reported in ChEMBL document CHEMBL1153337, “Small molecule antagonists of the gonadotropin-releasing hormone (GnRH) receptor: structure-activity relationships of small heterocyclic groups appended to the 2-phenyl-4-piperazinyl-benzimidazole template” (Bioorg Med Chem Lett, 2009).
Values after ≈ are worked out from the molar mass of the structure shown.

Experiments:
[1] = target: T1, Gonadotropin-releasing hormone receptor (Homo sapiens, UniProt P30968); assay: Displacement of [125I]-(D-Trp6)-GnRH from human GnRH receptor
T1 sequence (P30968 whole entry): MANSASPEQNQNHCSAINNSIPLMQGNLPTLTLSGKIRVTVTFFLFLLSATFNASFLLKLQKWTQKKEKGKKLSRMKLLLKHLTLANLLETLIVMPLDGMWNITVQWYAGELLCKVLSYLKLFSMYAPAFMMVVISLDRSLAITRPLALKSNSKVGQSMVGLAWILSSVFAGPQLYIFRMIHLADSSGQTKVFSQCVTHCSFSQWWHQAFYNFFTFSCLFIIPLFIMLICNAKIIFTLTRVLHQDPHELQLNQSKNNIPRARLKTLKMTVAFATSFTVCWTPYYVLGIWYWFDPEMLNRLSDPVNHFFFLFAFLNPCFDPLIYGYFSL
How it was run: (§1)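 Competition binding at overexpressed human or rat GnRH receptors against 125I-(D-Trp6)-GnRH; IC50 averaged from two independent experiments run in triplicate.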

[2] = target: T2, Gonadotropin-releasing hormone receptor (Rattus norvegicus, UniProt P30969); assay: Displacement of [125I]-(D-Trp6)-GnRH from rat GnRH receptor; how it was run: as §1
T2 sequence (P30969 whole entry): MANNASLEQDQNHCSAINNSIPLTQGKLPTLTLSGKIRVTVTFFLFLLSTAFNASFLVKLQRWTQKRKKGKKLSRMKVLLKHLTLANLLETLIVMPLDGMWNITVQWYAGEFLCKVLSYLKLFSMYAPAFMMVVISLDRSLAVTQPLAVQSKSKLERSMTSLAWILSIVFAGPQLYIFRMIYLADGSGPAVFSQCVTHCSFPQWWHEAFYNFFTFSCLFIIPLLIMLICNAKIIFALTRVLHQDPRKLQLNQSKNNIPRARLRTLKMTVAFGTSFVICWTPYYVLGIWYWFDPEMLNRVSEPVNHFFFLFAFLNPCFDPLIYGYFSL

[3] = Solubility at pH 7.4; assay type: physicochemical; settings: buffer
[4] = Metabolic stability in rat liver microsomes assessed as half life; assay type: ADME, Microsome
[5] = target: CYP3A4 (Homo sapiens, UniProt P08684); assay: Inhibition of CYP3A4 at 3 uM; assay type: ADME
[6] = target: CYP2D6 (Homo sapiens, UniProt P10635); assay: Inhibition of CYP2D6 at 3 uM; assay type: ADME
[7] = target: CYP2C9 (Homo sapiens, UniProt P11712); assay: Inhibition of CYP2C9 at 3 uM; assay type: ADME
[8] = target: T1, Gonadotropin-releasing hormone receptor; assay: Antagonist activity at human recombinant GnRH receptor expressed in HEK293 cells assessed as reduction in (D-Trp6)-GnRH-stimulated IP production by whole cell assay; assay type: functional, cell-based
How it was run: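 Whole-cell assay, cells stimulated with (D-Trp6)-GnRH; compound-driven reduction of inositol phosphate read as IC50.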

[9] = Reduction in leutinizing hormone release in (D-Trp6)-GnRH-stimulated rat primary pituitary cells by RIA; assay type: functional, cell-based; settings: Pituitary gland cell
How it was run: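 Primary rat pituitary cells stimulated with (D-Trp6)-GnRH; compound-driven reduction of LH release read as IC50.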

[10] = target: T3, Gonadotropin-releasing hormone receptor (Homo sapiens) (UniProt P30968); assay: Displacement of [125I]-(D-Trp6)-GnRH from human GnRH receptor at 50 nM
T3 sequence (whole entry): T1 sequence (P30968 whole entry)

[11] = Volume of distribution at steady state in orchidectomized Sprague-Dawley rat at 1 mg/kg, iv after 1 day; assay type: ADME, organism-based; design: dose 1 mg/kg, route intravenous; settings: male, in vivo, read-out: Vdss
How it was run: (§2)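 Orchidectomized SD rats, single iv dose of 1 mg/kg in 20% DMSO/PEG 200; one-day PK study.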

[12] = Half life in orchidectomized Sprague-Dawley rat at 1 mg/kg, iv after 1 day; assay type: ADME, organism-based; design: dose 1 mg/kg, route intravenous; settings: male, in vivo; how it was run: as §2
[13] = tested on: Rattus norvegicus; assay: AUC (0 to alpha) in orchidectomized Sprague-Dawley rat at 20 mg/kg, po after 1 day; assay type: ADME, organism-based, Plasma; design: dose 20 mg/kg, route oral; settings: in vivo, 24 h
How it was run: (§3)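 Orchidectomized SD rats, single oral dose of 20 mg/kg in 0.4 N HCl/2% TWEEN 80; iv arm 1 mg/kg in 20% DMSO/PEG 200 for bioavailability; one-day PK study.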

[14] = Half life in orchidectomized Sprague-Dawley rat at 20 mg/kg, po after 1 day; assay type: ADME, organism-based; design: dose 20 mg/kg, route oral; settings: male, in vivo; how it was run: as §3
[15] = tested on: Rattus norvegicus; assay: Oral bioavailability in orchidectomized Sprague-Dawley rat at 20 mg/kg after 1 day; assay type: ADME, organism-based; settings: in vivo, 24 h; how it was run: as §3
[16] = Metabolic stability in rat liver microsomes assessed as compound remaining at 1 uM after 15 mins; assay type: ADME, Microsome; settings: read-out: Stability

Chain of CYP2C9 (P11712 whole entry): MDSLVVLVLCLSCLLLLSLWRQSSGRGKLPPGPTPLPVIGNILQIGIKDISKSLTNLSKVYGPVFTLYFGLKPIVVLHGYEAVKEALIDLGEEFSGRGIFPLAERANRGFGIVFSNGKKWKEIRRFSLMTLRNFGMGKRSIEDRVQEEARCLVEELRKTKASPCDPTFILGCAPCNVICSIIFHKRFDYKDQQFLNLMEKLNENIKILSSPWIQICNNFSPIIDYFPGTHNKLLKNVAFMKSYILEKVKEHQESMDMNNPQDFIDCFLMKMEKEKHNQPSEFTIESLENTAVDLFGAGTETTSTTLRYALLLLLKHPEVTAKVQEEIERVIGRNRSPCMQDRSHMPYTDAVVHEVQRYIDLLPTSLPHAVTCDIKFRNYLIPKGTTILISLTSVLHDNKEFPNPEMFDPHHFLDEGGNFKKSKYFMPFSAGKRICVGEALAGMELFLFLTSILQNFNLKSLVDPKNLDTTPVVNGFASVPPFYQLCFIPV
Chain of CYP3A4 (P08684 whole entry): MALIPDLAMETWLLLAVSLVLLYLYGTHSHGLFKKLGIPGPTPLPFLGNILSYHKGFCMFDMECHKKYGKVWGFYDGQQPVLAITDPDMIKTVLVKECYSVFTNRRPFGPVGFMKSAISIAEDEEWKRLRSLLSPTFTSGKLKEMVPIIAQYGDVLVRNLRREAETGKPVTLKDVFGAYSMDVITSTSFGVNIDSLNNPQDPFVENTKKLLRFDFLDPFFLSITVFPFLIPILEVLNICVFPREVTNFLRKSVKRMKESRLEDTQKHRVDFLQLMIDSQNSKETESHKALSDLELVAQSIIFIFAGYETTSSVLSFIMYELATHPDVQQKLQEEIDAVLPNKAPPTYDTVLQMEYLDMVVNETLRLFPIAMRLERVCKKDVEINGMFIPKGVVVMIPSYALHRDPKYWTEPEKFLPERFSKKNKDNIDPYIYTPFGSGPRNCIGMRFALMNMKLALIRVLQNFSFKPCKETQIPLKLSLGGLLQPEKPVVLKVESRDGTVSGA
Chain of CYP2D6 (P10635 whole entry): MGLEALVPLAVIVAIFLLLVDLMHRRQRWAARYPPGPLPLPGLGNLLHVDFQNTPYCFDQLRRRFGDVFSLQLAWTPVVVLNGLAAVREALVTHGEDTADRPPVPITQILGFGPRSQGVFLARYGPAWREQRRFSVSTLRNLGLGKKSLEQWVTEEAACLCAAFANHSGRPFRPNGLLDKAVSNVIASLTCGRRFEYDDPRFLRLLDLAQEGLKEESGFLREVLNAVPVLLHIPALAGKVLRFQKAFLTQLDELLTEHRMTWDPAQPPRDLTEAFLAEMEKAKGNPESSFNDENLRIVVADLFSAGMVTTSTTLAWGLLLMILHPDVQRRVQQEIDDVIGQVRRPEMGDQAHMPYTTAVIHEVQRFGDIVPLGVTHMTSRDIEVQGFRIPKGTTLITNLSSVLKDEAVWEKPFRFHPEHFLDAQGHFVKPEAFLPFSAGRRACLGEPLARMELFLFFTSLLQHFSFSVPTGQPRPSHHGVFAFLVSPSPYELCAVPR

Structure (SMILES)	IC50 [1] [µM]	IC50 [2] [µM]	Activity [10] [%]	also measured
CCc1nc(C)c(CN2CCN(c3cccc4[nH]c(-c5ccc(C(C)(C)C)cc5)nc34)CC2)s1	0.02	0.12		
Cc1nc(CN2CCN(c3cccc4[nH]c(-c5ccc(C(C)(C)C)cc5)nc34)CC2)c(C)s1	0.021			
Cc1n[nH]c(C)c1CN1CCN(c2cccc3[nH]c(-c4ccc(C(C)(C)C)cc4)nc23)CC1	0.068			
CCCn1c(CC)nc(CN2CCN(c3cccc4[nH]c(-c5ccc(C(C)(C)C)cc5)nc34)CC2)c1C	0.029	0.057		
CCc1nc(CN2CCN(c3cccc4[nH]c(-c5ccc(C(C)(C)C)cc5)nc34)CC2)c(C)n1CC	0.008	0.049		solubility [3]: 25 µg/mL (≈ 51.6 µM); half-life [4]: 12 min; IC50 [8]: 0.013 µM; IC50 [9]: 0.296 µM
CCCn1cc(CN2CCN(c3cccc4[nH]c(-c5ccc(C(C)(C)C)cc5)nc34)CC2)nc1C	0.018	0.041		solubility [3]: 55 µg/mL (≈ 117 µM); half-life [4]: 25 min; inhibition at 3 µM [5]: 85%; inhibition at 3 µM [6]: 13%; inhibition at 3 µM [7]: 19%; Vd [11]: 0.2 L/kg; half-life [12]: 54 min; AUC [13]: 3830 ng·h/mL; half-life [14]: 174 min; F [15]: 100%; IC50 [8]: 0.043 µM; IC50 [9]: 0.24 µM
CCCCc1nc(CN2CCN(c3cccc4[nH]c(-c5ccc(C(C)(C)C)cc5)nc34)CC2)cn1C	0.026	0.058		
CCc1nc(CN2CCN(c3cccc4[nH]c(-c5ccc(C(C)(C)C)cc5)nc34)CC2)cn1CC	0.011	0.069		
CCc1nc(C)sc1CN1CCN(c2cccc3[nH]c(-c4ccc(C(C)(C)C)cc4)nc23)CC1			26	
CCn1cc(CN2CCN(c3cccc4[nH]c(-c5ccc(C(C)(C)C)cc5)nc34)CC2)c(=O)[nH]c1=O				solubility [3]: 13 µg/mL (≈ 26.7 µM); half-life [4]: 5 min; remaining at 0.25 h, 1 µM [16]: 12%; inhibition at 3 µM [5]: 74%; inhibition at 3 µM [6]: 0%; inhibition at 3 µM [7]: 34%; IC50 [9]: 0.059 µM
CCCCn1cnc(C)c1CN1CCN(c2cccc3[nH]c(-c4ccc(C(C)(C)C)cc4)nc23)CC1			67	
CCn1cc(CN2CCN(c3cccc4[nH]c(-c5ccc(C(C)(C)C)cc5)nc34)CC2)nc1C	0.01	0.051		
CCCCn1cnc(CN2CCN(c3cccc4[nH]c(-c5ccc(C(C)(C)C)cc5)nc34)CC2)c1C	0.046	0.049		solubility [3]: 3 µg/mL (≈ 6.19 µM); half-life [4]: > 30 min; inhibition at 3 µM [5]: 84%; inhibition at 3 µM [6]: 21%; inhibition at 3 µM [7]: 53%; IC50 [8]: 0.071 µM; IC50 [9]: 0.57 µM
Cc1c(CN2CCN(c3cccc4[nH]c(-c5ccc(C(C)(C)C)cc5)nc34)CC2)ncn1C(C)C	0.019	0.061		
CCCCc1nc(C)c(CN2CCN(c3cccc4[nH]c(-c5ccc(C(C)(C)C)cc5)nc34)CC2)s1			4	
CCCn1cnc(CN2CCN(c3cccc4[nH]c(-c5ccc(C(C)(C)C)cc5)nc34)CC2)c1C	0.012	0.047		
CCc1nc(C)c(CN2CCN(c3cccc4[nH]c(-c5ccc(C(C)(C)C)cc5)nc34)CC2)o1	0.037	0.32		
CCn1nc(CN2CCN(c3cccc4[nH]c(-c5ccc(C(C)(C)C)cc5)nc34)CC2)cc1C			32	
Cc1nn(C)c(C)c1CN1CCN(c2cccc3[nH]c(-c4ccc(C(C)(C)C)cc4)nc23)CC1	0.038	0.45		
Cc1nc(C)c(CN2CCN(c3cccc4[nH]c(-c5ccc(C(C)(C)C)cc5)nc34)CC2)o1	0.031	0.74		
Cc1nc(C)c(CN2CCN(c3cccc4[nH]c(-c5ccc(C(C)(C)C)cc5)nc34)CC2)s1	0.027			
CCc1nc(CN2CCN(c3cccc4[nH]c(-c5ccc(C(C)(C)C)cc5)nc34)CC2)c(C)o1	0.027	0.55		
CCCn1c(CC)nc(C)c1CN1CCN(c2cccc3[nH]c(-c4ccc(C(C)(C)C)cc4)nc23)CC1	0.057	0.12		

More lines, main results first:

IC50 [1] [µM]	IC50 [2] [µM]	Activity [10] [%]	Structure (SMILES)	also measured
0.0075	0.028		Cc1nc(CN2CCN(c3cccc4[nH]c(-c5ccc(C(C)(C)C)cc5)nc34)CC2)c[nH]1	solubility [3]: 46 µg/mL (≈ 107 µM); half-life [4]: > 30 min; inhibition at 3 µM [5]: 85%; inhibition at 3 µM [6]: 14%; inhibition at 3 µM [7]: 23%; IC50 [8]: 0.044 µM; IC50 [9]: 0.25 µM
0.018	0.078		CCc1nc(CN2CCN(c3cccc4[nH]c(-c5ccc(C(C)(C)C)cc5)nc34)CC2)cn1C	
		12	CC(C)(C)c1ccc(-c2nc3c(N4CCN(Cc5ccco5)CC4)cccc3[nH]2)cc1	
0.083			Cc1cc(CN2CCN(c3cccc4[nH]c(-c5ccc(C(C)(C)C)cc5)nc34)CC2)nn1C	
0.033	0.098		Cn1cnc(CN2CCN(c3cccc4[nH]c(-c5ccc(C(C)(C)C)cc5)nc34)CC2)c1	
		6	CC(C)(C)c1ccc(-c2nc3c(N4CCN(Cc5ccsc5)CC4)cccc3[nH]2)cc1	
		7	CC(C)(C)c1ccc(-c2nc3c(N4CCN(Cc5ccc[nH]5)CC4)cccc3[nH]2)cc1	
0.021	0.29		CC(C)(C)c1ccc(-c2nc3c(N4CCN(Cc5cnc[nH]5)CC4)cccc3[nH]2)cc1	
0.022	0.25		CCc1cc(CN2CCN(c3cccc4[nH]c(-c5ccc(C(C)(C)C)cc5)nc34)CC2)n(C)n1	
0.023	0.31		Cc1cc(CN2CCN(c3cccc4[nH]c(-c5ccc(C(C)(C)C)cc5)nc34)CC2)n(C)n1	
		25	Cn1nccc1CN1CCN(c2cccc3[nH]c(-c4ccc(C(C)(C)C)cc4)nc23)CC1	
		26	CC(C)(C)c1ccc(-c2nc3c(N4CCN(Cc5nccs5)CC4)cccc3[nH]2)cc1	
		24	CC(C)(C)c1ccc(-c2nc3c(N4CCN(Cc5cccs5)CC4)cccc3[nH]2)cc1	
		20	CC(C)(C)c1ccc(-c2nc3c(N4CCN(Cc5ccoc5)CC4)cccc3[nH]2)cc1	
0.01	0.034		Cc1nc(CN2CCN(c3cccc4[nH]c(-c5ccc(C(C)(C)C)cc5)nc34)CC2)cn1C	solubility [3]: 51 µg/mL (≈ 115 µM); half-life [4]: 9 min; inhibition at 3 µM [5]: 66%; inhibition at 3 µM [6]: 3%; inhibition at 3 µM [7]: 12%; IC50 [8]: 0.023 µM; IC50 [9]: 0.3 µM
0.043	0.35		CCc1cc(CN2CCN(c3cccc4[nH]c(-c5ccc(C(C)(C)C)cc5)nc34)CC2)nn1C	
0.09	0.85		Cc1ncoc1CN1CCN(c2cccc3[nH]c(-c4ccc(C(C)(C)C)cc4)nc23)CC1	
		40	CC(C)(C)c1ccc(-c2nc3c(N4CCN(Cc5ncc[nH]5)CC4)cccc3[nH]2)cc1	
0.705			Cc1ccc(CN2CCN(c3cccc4[nH]c(-c5ccc(C(C)(C)C)cc5)nc34)CC2)o1	
		6	Cn1cccc1CN1CCN(c2cccc3[nH]c(-c4ccc(C(C)(C)C)cc4)nc23)CC1	
